Assay results reported in ChEMBL document CHEMBL1275331, “Discovery of a novel 5-HT(3) antagonist/5-HT(1A) agonist 3-amino-5,6,7,8-tetrahydro-2-{4-[4-(quinolin-2-yl)piperazin-1-yl]butyl}quinazolin-4(3H)-one (TZB-30878) as an orally bioavailable agent for irritable bowel syndrome” (J Med Chem, 2010).

Assays:
[1] = target: T1, 5-hydroxytryptamine receptor 1A (Homo sapiens, UniProt P08908); assay: Displacement of [3H]8-OH-DPAT from human 5HT1A receptor expressed in CHO cells by liquid scintillation counting; assay type: cell-based
T1 sequence (P08908 whole entry): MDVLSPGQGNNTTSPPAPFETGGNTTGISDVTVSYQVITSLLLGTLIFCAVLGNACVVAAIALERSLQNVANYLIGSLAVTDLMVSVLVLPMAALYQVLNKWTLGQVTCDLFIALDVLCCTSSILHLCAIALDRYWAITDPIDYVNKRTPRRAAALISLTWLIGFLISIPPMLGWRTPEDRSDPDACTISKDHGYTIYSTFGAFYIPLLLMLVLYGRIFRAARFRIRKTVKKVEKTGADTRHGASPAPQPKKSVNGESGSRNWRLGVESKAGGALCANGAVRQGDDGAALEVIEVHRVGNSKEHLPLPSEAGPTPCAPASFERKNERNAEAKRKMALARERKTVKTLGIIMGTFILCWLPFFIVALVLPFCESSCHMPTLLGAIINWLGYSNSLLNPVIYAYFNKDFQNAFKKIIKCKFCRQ
How it was run: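 CHO-cell membranes with human 5-HT1A were incubated with 0.25 nmol/L [3H]8-OH-DPAT (final) for 60 min at 27 °C. Buffer: 50 mM Tris-HCl, 10 mM MgSO4, 0.5 mM EDTA, 0.1% ascorbic acid, pH 7.4. Compound came from 270 μmol/L DMSO stock, diluted in buffer. Filtration was through GF/C presoaked in 0.3% polyethyleneimine, with two cold Tris washes. Run in duplicate or triplicate; percent inhibition of binding calculated.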

[2] = target: T2, 5-hydroxytryptamine receptor 3A (Cavia porcellus) (UniProt O70212); assay: Inhibition of 5HT3 receptor-mediated contraction of guinea pig ileum at 1 umol/L after 20 mins relative to control; assay type: tissue-based
T2 sequence (whole entry): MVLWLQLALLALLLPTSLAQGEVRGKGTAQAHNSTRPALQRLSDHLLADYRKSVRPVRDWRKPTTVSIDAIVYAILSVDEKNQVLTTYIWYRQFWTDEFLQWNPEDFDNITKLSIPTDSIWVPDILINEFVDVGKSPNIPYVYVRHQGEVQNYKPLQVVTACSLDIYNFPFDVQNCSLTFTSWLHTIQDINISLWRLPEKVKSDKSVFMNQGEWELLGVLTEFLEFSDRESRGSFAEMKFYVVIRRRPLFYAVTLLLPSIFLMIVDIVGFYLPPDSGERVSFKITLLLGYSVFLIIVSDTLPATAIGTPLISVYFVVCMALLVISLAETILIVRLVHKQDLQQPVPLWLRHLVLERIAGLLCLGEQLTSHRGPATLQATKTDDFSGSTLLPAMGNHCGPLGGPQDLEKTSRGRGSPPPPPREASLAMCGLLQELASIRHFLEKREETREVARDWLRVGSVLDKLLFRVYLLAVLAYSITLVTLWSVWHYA
How it was run: (§1)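 Ileum strips in Tyrode solution at 37 °C, gassed 5% CO2/95% O2, isotonic contractions under 1 g load. After at least 3 stable contractions to 10 μM 2-methyl-5-HT, tissue exposed to compound or DMSO vehicle for 20 min, then 10 μM 2-methyl-5-HT re-added; contraction expressed as % inhibition of control.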

[3] = target: T2, 5-hydroxytryptamine receptor 3A (Cavia porcellus); assay: Inhibition of 5HT3 receptor-mediated contraction of guinea pig ileum at 0.1 umol/L after 20 mins relative to control; assay type: tissue-based; how it was run: as §1
[4] = Drug level in Sprague-Dawley rat brain at 3 mg/kg, po after 2 hrs by HPLC analysis; assay type: ADME, organism-based; design: dose 3 mg/kg, route oral; conditions: read-out: Drug uptake
How it was run: (§2)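 Total compound concentration was measured in brain and blood at 2, 4 and 8 h after a single oral 3 mg/kg dose. Brain/blood ratio was also derived. Values are mean ± SD of three rats.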

[5] = Drug level in Sprague-Dawley rat blood at 3 mg/kg, po after 2 hrs by HPLC analysis; assay type: ADME, organism-based; design: dose 3 mg/kg, route oral; conditions: whole blood, read-out: Drug uptake; how it was run: as §2
[6] = Ratio of drug level in brain to blood in Sprague-Dawley rat at 3 mg/kg, po after 2 hrs; assay type: ADME, organism-based; design: dose 3 mg/kg, route oral
How it was run: (§3)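 Rats dosed 3 mg/kg orally; total compound levels measured in brain and blood at 2, 4 and 8 h, brain/blood ratio derived. Mean ± SD of three rats.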

[7] = Drug level in Sprague-Dawley rat blood at 3 mg/kg, po after 4 hrs by HPLC analysis; assay type: ADME, organism-based; design: dose 3 mg/kg, route oral; conditions: whole blood, read-out: Drug uptake; how it was run: as §2
[8] = Ratio of drug level in brain to blood in Sprague-Dawley rat at 3 mg/kg, po after 4 hrs; assay type: ADME, organism-based; design: dose 3 mg/kg, route oral; how it was run: as §3
[9] = Ratio of drug level in brain to blood in Sprague-Dawley rat at 3 mg/kg, po after 8 hrs; assay type: ADME, organism-based; design: dose 3 mg/kg, route oral; how it was run: as §3
Rattus norvegicus = assay: Effect on 5HT1A receptor-mediated hypothermic effect in rat assessed as change in rectal temperature at 10 mg/kg, iv after 30 mins; assay type: functional, organism-based; design: dose 10 mg/kg
How it was run: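 Rats were conditioned over 2 weeks and acclimated to the cage for 1 h before dosing (vehicle: saline with diluted HCl). Rectal temperature was recorded with a thermistor probe inserted 3 cm, before and 30 min after administration. The change in temperature was reported.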

[10] = target: T3, Adrenergic receptor alpha-2 (Rattus norvegicus, UniProt P22086+P19328+P22909); assay: Inhibition of rat alpha2 adrenergic receptor
Adenosine receptor A3 = Adenosine receptor A3 (Homo sapiens, UniProt P0DMS8); assay: Displacement of [125I]AB-MECA from human recombinant adenosine A3 receptor
[11] = target: T3, Adrenergic receptor alpha-2; assay: Displacement of [3H]RX821002 from rat cerebral cortex alpha2 adrenergic receptor; assay type: tissue-based
D(1A) dopamine receptor = D(1A) dopamine receptor (Homo sapiens, UniProt P21728); assay: Displacement of [3H]SCH23390 from human recombinant dopamine D1 receptor
D(2) dopamine receptor = D(2) dopamine receptor (Homo sapiens, UniProt P14416); assay: Displacement of [3H]spiperone from human recombinant dopamine D2 receptor
[12] = Displacement of [3H]GABA from rat cerebral cortex GABA(A) receptor; assay type: tissue-based
Histamine H1 receptor = Histamine H1 receptor (Homo sapiens, UniProt P35367); assay: Displacement of [3H]pyrilamine from human recombinant histamine H1 receptor
Histamine H2 receptor = Histamine H2 receptor (Homo sapiens, UniProt P25021); assay: Displacement of [125I]APT from human recombinant histamine H2 receptor
[13] = target: Muscarinic acetylcholine receptor M1 (Homo sapiens, UniProt P11229); assay: Displacement of [3H]pirenzepine from human recombinant muscarinic M1 receptor
Neuromedin-K receptor = Neuromedin-K receptor (Homo sapiens, UniProt P29371); assay: Displacement of [3H]SR142801 from human recombinant NK3 receptor
[14] = target: Neuropeptide Y receptor type 1 (Homo sapiens, UniProt P25929); assay: Displacement of [125I]peptide YY from NPY1 receptor in human SK-N-MC cells; assay type: cell-based
[15] = target: Neuropeptide Y receptor type 2 (Homo sapiens, UniProt P49146); assay: Displacement of [125I]peptide YY from NPY2 receptor in human KAN-TS cells; assay type: cell-based
[16] = target: 5-hydroxytryptamine receptor 5A (Homo sapiens, UniProt P47898); assay: Displacement of [3H]LSD from human recombinant 5HT5A receptor
[17] = target: 5-hydroxytryptamine receptor 6 (Homo sapiens, UniProt P50406); assay: Displacement of [3H]LSD from human recombinant 5HT6 receptor
[18] = target: 5-hydroxytryptamine receptor 7 (Homo sapiens, UniProt P34969); assay: Displacement of [3H]LSD from human recombinant 5HT7 receptor
5-hydroxytryptamine receptor 7, sequence (P34969 whole entry): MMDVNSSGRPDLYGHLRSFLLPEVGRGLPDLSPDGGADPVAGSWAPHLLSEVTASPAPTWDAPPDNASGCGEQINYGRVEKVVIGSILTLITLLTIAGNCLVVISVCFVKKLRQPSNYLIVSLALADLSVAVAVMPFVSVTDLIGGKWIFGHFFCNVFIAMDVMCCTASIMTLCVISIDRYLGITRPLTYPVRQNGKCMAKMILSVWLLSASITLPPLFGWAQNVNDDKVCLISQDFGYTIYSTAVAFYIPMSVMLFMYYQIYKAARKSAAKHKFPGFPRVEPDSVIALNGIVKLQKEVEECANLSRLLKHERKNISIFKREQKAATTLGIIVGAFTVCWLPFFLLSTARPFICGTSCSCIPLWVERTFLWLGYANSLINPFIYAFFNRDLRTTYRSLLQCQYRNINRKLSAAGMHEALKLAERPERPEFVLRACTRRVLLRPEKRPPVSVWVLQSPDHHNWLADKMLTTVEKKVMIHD

D(2) dopamine receptor, sequence (P14416 whole entry): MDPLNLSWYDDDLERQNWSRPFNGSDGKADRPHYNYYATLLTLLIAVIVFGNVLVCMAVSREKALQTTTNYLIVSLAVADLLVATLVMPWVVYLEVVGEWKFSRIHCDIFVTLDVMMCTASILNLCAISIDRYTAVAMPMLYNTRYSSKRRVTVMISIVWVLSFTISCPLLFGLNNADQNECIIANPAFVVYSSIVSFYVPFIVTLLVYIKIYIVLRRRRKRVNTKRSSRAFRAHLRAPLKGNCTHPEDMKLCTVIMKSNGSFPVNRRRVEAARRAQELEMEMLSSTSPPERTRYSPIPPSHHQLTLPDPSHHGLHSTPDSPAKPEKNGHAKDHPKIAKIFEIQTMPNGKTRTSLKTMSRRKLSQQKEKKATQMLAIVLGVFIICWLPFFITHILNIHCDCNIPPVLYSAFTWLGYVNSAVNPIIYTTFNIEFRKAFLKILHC
Neuropeptide Y receptor type 1, sequence (P25929 whole entry): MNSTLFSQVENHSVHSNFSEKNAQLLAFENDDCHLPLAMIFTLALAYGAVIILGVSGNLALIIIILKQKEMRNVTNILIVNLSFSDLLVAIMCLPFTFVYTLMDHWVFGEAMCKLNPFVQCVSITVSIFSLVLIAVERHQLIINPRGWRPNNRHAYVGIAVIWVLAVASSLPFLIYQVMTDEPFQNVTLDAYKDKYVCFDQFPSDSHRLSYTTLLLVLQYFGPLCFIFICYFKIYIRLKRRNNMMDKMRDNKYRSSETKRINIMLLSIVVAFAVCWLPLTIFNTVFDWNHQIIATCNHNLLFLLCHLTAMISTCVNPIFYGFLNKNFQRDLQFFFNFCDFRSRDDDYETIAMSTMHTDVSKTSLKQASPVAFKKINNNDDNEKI
Adenosine receptor A3, sequence (P0DMS8 whole entry): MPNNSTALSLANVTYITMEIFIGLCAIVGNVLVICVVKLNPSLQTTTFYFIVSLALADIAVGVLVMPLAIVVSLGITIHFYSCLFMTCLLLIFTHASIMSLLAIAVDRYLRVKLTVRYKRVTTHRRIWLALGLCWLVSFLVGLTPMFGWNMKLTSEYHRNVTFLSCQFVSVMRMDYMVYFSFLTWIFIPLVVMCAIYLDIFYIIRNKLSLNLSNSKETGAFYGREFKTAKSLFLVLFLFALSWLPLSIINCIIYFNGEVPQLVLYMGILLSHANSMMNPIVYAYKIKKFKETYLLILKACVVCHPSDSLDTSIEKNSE
Histamine H1 receptor, sequence (P35367 whole entry): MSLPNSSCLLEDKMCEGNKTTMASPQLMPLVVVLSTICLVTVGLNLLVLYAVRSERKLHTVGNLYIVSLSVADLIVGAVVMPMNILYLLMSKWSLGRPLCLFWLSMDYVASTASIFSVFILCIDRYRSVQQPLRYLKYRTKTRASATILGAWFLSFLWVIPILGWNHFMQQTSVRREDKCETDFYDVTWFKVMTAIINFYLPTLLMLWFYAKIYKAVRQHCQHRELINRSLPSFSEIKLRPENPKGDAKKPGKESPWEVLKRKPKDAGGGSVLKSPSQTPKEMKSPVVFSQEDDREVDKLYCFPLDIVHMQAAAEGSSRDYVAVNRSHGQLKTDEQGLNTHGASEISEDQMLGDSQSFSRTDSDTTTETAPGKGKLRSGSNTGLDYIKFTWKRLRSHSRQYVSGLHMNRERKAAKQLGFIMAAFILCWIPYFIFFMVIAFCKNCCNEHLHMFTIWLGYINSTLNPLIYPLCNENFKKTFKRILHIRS
Neuropeptide Y receptor type 2, sequence (P49146 whole entry): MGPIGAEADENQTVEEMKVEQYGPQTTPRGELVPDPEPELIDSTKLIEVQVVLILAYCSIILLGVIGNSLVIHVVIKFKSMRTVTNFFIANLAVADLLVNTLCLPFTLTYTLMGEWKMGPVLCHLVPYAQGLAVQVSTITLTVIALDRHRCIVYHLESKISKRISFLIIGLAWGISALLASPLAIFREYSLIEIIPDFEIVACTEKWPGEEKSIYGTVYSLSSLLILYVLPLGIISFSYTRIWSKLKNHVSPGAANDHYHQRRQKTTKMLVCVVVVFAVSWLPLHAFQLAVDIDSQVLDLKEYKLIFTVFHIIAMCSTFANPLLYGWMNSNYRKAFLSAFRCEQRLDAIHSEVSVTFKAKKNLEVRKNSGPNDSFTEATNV
5-hydroxytryptamine receptor 5A, sequence (P47898 whole entry): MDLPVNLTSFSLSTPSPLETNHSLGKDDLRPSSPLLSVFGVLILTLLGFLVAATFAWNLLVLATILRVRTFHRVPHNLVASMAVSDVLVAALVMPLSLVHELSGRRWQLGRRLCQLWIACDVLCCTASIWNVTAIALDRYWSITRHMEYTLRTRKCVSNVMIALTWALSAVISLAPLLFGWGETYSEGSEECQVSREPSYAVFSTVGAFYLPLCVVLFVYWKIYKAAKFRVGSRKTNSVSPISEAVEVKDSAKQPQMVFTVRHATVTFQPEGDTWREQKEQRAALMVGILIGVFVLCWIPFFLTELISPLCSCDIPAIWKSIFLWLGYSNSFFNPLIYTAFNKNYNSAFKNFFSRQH
5-hydroxytryptamine receptor 6, sequence (P50406 whole entry): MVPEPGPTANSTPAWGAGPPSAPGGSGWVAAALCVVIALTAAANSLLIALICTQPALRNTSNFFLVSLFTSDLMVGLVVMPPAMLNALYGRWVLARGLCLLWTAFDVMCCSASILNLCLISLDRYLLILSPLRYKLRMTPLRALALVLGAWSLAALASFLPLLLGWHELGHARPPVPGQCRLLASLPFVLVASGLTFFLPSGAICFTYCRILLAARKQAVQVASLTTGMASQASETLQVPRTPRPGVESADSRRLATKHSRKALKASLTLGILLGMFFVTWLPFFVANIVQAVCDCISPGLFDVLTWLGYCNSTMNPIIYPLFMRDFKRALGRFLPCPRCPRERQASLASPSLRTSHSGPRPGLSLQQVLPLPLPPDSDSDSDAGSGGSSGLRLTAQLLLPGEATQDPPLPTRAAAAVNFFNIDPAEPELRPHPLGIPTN
D(1A) dopamine receptor, sequence (P21728 whole entry): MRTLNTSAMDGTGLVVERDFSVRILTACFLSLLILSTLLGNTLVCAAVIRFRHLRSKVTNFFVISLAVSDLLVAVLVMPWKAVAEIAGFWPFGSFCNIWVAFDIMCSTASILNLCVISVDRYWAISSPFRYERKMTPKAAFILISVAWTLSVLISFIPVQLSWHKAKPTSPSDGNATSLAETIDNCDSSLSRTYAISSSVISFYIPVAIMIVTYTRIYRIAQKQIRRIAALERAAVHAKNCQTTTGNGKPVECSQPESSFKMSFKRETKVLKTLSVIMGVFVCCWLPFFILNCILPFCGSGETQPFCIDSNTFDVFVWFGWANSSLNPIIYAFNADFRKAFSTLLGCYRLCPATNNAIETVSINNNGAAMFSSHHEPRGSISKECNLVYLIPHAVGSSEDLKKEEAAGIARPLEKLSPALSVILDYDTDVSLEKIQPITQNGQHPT
Histamine H2 receptor, sequence (P25021 whole entry): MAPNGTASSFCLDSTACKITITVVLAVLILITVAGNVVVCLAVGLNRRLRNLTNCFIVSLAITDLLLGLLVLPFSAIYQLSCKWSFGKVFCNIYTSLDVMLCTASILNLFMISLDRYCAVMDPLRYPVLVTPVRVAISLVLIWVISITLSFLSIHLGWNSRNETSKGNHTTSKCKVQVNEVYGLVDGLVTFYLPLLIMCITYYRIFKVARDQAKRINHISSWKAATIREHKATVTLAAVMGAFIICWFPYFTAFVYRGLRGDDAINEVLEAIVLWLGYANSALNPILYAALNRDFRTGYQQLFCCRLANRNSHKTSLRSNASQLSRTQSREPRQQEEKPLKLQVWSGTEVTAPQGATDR
Muscarinic acetylcholine receptor M1, sequence (P11229 whole entry): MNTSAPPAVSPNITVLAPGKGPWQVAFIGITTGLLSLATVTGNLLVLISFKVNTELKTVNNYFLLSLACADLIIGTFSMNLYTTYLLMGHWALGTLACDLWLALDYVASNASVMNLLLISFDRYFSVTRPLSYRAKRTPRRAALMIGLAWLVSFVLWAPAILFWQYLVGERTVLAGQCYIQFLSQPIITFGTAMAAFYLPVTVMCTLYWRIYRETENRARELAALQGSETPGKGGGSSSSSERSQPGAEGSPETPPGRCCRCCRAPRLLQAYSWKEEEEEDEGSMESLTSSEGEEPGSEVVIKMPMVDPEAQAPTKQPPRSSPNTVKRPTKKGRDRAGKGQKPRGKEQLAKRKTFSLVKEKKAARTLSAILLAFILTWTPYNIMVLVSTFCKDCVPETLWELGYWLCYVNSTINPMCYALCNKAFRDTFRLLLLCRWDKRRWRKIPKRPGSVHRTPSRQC

IC50 [1]: 1.4 nM
inhibition [2]: 96.8%
inhibition [3]: 70.4%
concentration at 2 h [4]: 160 nM
concentration at 2 h [5]: 66.5 nM
Kp at 2 h [6]: 2.56
concentration at 4 h [7]: 16.8 nM
Kp at 4 h [8]: 4.4
Kp at 8 h [9]: 6.54
IC50 [10]: > 100 nM
IC50 (Adenosine receptor A3): > 1000 nM
IC50 [11]: > 1 ×10⁻⁶ mol/L
IC50 (D(1A) dopamine receptor): > 1000 nM
IC50 (D(2) dopamine receptor): > 1000 nM
IC50 [12]: > 1000 nM
IC50 (Histamine H1 receptor): 1000 nM
IC50 (Histamine H2 receptor): > 1000 nM
IC50 [13]: > 1000 nM
IC50 (Neuromedin-K receptor): > 1000 nM
IC50 [14]: > 1000 nM
IC50 [15]: > 1000 nM
IC50 [16]: > 1000 nM
IC50 [17]: > 1000 nM
IC50 [18]: 1000 nM
SMILES: Nn1c(CCCCN2CCN(c3ccc4ccccc4n3)CC2)nc2c(c1=O)CCCC2
deltaT (Rattus norvegicus): -1.4 °C
